Measurements from ChEMBL document CHEMBL3352121, “Modulation of Activity Profiles for Largazole-Based HDAC Inhibitors through Alteration of Prodrug Properties” (ACS Med Chem Lett, 2014).
The source made the active and inactive calls. The rule behind the calls is not given here.

Key:
Histone deacetylase 1 = Histone deacetylase 1 (Homo sapiens, UniProt Q13547); test: Inhibition of HDAC1 (unknown origin) incubated for 30 mins in presence of BSA and DTT by fluorescence assay
Histone deacetylase 2 = Histone deacetylase 2 (Homo sapiens, UniProt Q92769); test: Inhibition of HDAC2 (unknown origin) incubated for 30 mins in presence of BSA and DTT by fluorescence assay
Histone deacetylase 3 = Histone deacetylase 3 (Homo sapiens, UniProt O15379); test: Inhibition of HDAC3 (unknown origin) incubated for 30 mins in presence of BSA and DTT by fluorescence assay
Outline: (§1)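 Purified HDAC isoforms were tested up to a maximum of 1 μM. IC50 values are averages of duplicate experiments. Disulfide compounds were pretreated with DTT to reduce the disulfide bond.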

Histone deacetylase 4 = Histone deacetylase 4 (Homo sapiens, UniProt P56524); test: Inhibition of HDAC4 (unknown origin) incubated for 30 mins in presence of BSA and DTT by fluorescence assay; outline: as §1
Histone deacetylase 9 = Histone deacetylase 9 (Homo sapiens, UniProt Q9UKV0); test: Inhibition of HDAC9 (unknown origin) at 1 uM incubated for 30 mins in presence of BSA and DTT by fluorescence assay; outline: as §1
HCT-116 [1] = test: In vivo inhibition of HDAC in tumor of human HCT116 cells xenografted nu/nu mouse assessed as increase in histone hyperacetylation at 50 mg/kg, ip after 4 to 24 hrs by immunoblotting method; assay type: functional, organism-based; parameters: dose 50 mg/kg
Outline: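 HCT116 xenograft mice were dosed intraperitoneally at 10 or 50 mg/kg. Tumors were excised after 4, 12 and 24 h, n = 2. Histone hyperacetylation in tumor tissue was assessed by immunoblotting.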

HCT-116 [2] = test: In vivo inhibition of HDAC in tumor of human HCT116 cells xenografted nu/nu mouse assessed as increase in histone hyperacetylation at 50 mg/kg, ip after 12 hrs by immunoblotting method; assay type: functional, organism-based; parameters: dose 50 mg/kg
Outline: (§2)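 Mice bearing HCT116 xenografts were dosed intraperitoneally at 10 or 50 mg/kg, or orally at 50 mg/kg. Tumors were excised at 4, 12 and 24 h. Histone hyperacetylation in the tumors was assessed by immunoblot, n = 2.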

[3] = Drug metabolism in tumor of human HCT116 cells xenografted nu/nu mouse assessed as time for maximum largazole thiol level at 10 mg/kg, ip by HPLC-MS method; assay type: ADME, organism-based, Neoplasm, HCT-116; parameters: dose 10 mg/kg, route intraperitoneal; conditions: in vivo
[4] = Drug metabolism in tumor of human HCT116 cells xenografted nu/nu mouse assessed as time for maximum largazole thiol level at 50 mg/kg, ip by HPLC-MS method; assay type: ADME, organism-based, Neoplasm, HCT-116; parameters: dose 50 mg/kg, route intraperitoneal; conditions: in vivo
HCT-116 [5] = test: In vivo inhibition of HDAC in tumor of human HCT116 cells xenografted nu/nu mouse assessed as increase in histone hyperacetylation at 50 mg/kg, po after 4 to 12 hrs by immunoblotting method; assay type: functional, organism-based; parameters: dose 50 mg/kg; outline: as §2
[6] = Drug metabolism in human HCT116 cells protein lysate solution assessed as largazole thiol formation at 25 ug/mL after 1 hr by HPLC-MS method; assay type: ADME, cell-based; conditions: hct-116, 1 h
Serum = test: Drug metabolism in mouse serum assessed as largazole thiol formation after 0.25 to 1440 mins by HPLC-MS method; assay type: ADME, cell-free
HCT-116 [7] = test: In vivo inhibition of HDAC in tumor of human HCT116 cells xenografted nu/nu mouse assessed as increase in histone hyperacetylation at 10 mg/kg, ip after 4 to 12 hrs by immunoblotting method; assay type: functional, organism-based; parameters: dose 10 mg/kg; outline: as §2
[8] = Drug metabolism in tumor of human HCT116 cells xenografted nu/nu mouse assessed largazole thiol formation at 50 mg/kg, po by HPLC-MS method; conditions: in vivo

Histone deacetylase 3, sequence (O15379 whole entry, canonical isoform): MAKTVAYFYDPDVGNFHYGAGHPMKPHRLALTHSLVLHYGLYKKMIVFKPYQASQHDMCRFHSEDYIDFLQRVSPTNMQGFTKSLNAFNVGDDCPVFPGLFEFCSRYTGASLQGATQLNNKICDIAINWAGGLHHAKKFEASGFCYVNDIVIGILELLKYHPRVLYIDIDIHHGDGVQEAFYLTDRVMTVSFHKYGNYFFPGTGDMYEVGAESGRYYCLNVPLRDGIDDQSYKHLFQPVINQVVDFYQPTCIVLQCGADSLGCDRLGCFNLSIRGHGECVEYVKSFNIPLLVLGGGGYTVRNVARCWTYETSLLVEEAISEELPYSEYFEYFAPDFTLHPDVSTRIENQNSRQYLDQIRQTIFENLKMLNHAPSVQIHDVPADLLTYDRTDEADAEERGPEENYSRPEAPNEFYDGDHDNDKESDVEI
Histone deacetylase 4, sequence (P56524 whole entry): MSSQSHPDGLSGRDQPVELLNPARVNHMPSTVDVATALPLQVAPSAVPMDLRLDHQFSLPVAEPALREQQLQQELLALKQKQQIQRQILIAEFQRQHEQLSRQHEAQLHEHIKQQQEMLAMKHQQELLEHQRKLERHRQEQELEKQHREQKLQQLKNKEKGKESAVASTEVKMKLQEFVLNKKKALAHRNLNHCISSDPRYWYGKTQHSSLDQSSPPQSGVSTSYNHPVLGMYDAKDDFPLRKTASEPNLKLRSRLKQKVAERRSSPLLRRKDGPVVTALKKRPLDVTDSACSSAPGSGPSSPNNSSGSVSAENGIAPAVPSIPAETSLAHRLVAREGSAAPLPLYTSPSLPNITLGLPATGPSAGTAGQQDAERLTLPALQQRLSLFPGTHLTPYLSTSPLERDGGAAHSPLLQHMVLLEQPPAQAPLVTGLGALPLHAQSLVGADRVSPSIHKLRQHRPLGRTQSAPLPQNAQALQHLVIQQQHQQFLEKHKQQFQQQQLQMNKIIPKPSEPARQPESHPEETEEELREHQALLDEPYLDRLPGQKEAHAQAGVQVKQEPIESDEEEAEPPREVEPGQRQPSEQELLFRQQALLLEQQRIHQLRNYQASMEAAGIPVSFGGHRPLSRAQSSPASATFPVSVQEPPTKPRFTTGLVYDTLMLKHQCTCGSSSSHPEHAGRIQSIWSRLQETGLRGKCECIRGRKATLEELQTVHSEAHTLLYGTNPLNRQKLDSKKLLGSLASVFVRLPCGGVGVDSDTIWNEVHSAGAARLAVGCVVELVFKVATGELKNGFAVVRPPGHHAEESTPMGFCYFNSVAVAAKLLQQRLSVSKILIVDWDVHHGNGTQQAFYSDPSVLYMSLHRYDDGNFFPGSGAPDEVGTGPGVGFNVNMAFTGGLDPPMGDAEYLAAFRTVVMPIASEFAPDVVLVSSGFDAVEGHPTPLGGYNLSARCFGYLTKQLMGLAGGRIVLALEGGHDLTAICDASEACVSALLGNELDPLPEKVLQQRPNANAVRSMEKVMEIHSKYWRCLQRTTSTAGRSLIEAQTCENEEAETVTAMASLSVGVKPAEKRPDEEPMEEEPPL
Histone deacetylase 9, sequence (Q9UKV0 whole entry): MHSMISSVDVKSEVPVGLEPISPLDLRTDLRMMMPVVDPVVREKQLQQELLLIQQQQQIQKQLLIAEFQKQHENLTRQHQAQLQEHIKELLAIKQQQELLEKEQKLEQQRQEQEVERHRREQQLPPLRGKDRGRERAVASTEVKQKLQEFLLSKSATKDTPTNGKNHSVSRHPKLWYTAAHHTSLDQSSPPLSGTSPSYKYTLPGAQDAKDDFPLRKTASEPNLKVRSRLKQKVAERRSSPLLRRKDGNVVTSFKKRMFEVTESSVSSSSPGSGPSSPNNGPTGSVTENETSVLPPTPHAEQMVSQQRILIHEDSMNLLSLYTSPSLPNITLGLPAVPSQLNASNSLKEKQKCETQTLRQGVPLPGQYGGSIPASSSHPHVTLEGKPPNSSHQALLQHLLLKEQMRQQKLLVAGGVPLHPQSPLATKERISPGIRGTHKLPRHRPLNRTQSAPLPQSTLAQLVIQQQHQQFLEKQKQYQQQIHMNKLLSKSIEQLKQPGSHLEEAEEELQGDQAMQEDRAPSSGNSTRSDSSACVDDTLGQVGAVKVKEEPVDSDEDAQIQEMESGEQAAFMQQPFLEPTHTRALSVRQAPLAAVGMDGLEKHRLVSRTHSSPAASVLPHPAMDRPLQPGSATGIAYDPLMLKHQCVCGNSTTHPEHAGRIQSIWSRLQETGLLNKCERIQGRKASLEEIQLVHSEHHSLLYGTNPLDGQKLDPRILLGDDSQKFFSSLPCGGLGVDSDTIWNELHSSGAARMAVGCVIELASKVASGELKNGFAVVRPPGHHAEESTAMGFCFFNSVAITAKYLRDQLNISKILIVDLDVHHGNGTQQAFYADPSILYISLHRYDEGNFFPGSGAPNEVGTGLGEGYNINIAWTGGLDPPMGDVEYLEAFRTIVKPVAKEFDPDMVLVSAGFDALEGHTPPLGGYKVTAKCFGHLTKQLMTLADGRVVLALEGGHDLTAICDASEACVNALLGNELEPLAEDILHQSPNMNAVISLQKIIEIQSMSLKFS
Histone deacetylase 2, sequence (Q92769 whole entry): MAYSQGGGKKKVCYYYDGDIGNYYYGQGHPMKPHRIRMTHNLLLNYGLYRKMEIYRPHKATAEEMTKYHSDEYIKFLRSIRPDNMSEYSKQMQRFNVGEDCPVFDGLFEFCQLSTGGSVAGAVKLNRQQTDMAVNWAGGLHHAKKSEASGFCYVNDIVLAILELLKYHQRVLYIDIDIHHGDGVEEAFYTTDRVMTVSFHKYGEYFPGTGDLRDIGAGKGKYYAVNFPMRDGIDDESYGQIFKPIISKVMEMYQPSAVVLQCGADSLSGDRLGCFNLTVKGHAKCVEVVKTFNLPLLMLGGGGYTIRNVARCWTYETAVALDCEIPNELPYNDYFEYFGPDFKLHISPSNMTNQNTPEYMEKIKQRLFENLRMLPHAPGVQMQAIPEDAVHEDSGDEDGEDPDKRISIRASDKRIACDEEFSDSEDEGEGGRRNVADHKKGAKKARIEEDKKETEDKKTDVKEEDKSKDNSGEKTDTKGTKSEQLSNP
Histone deacetylase 1, sequence (Q13547 whole entry): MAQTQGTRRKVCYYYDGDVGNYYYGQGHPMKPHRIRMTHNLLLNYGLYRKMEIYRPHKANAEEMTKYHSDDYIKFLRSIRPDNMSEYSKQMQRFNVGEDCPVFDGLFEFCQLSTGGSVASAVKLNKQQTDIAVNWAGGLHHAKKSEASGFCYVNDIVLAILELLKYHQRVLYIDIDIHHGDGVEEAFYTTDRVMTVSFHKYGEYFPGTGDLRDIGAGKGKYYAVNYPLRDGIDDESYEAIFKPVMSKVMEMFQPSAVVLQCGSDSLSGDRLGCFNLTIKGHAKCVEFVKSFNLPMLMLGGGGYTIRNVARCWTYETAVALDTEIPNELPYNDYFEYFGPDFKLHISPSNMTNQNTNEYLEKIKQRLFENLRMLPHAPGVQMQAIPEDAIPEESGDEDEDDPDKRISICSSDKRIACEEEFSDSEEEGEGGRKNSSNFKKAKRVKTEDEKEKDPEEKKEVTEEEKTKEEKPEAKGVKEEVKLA

IC50 (Histone deacetylase 1) [nM] | IC50 (Histone deacetylase 2) [nM] | IC50 (Histone deacetylase 3) [nM] | IC50 (Histone deacetylase 4) | inhibition (Histone deacetylase 9) [%] | Tmax [3] [h] | Tmax [4] [h] | Drug metabolism [6] | Drug metabolism (Serum) | Drug metabolism [8] | SMILES | inhibition (HCT-116 [1]) | inhibition (HCT-116 [2]) | inhibition (HCT-116 [5]) | inhibition (HCT-116 [7])
0.4 | 0.9 | 0.6 | Not Active | < 20 |  |  |  |  |  | CC(C)[C@@H]1NC(=O)[C@]2(C)CSC(=N2)c2csc(n2)CNC(=O)C[C@@H](/C=C/CCSSC[C@H](NC(=O)OC(C)(C)C)C(=O)OC(C)(C)C)OC1=O |  |  |  | 
0.3 | 0.5 | 0.3 | Not Active | < 20 | 4 | 4 | metabolite_detected | metabolite_notdetected | metabolite_notdetected | CC(C)[C@@H]1NC(=O)[C@]2(C)CSC(=N2)c2csc(n2)CNC(=O)C[C@@H](/C=C/CCSSCC/C=C/[C@@H]2CC(=O)NCc3nc(cs3)C3=N[C@@](C)(CS3)C(=O)N[C@@H](C(C)C)C(=O)O2)OC1=O | Active | inactive | inactive | Active
